Laboratory results taken from ChEMBL document CHEMBL1255454, “Systematic approach to optimizing specifically targeted antimicrobial peptides against Streptococcus mutans” (2010).
Values after ≈ are worked out from the molar mass of the structure shown. Active and inactive are the calls of the source. The rule behind the calls is not given here. Square brackets hold non-standard residues; d marks the D form. Peptide text beside a SMILES is read from it. Aoc = NCCCCCCCC(=O)O

How the values were obtained:
[1] = Antimicrobial activity against Streptococcus gordonii Challis DL1 after 16 to 20 hrs by broth microdilution assay; type: functional, Streptococcus gordonii str. Challis
In short: (§1)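 Broth microdilution. Twofold peptide dilutions were made in 50% BHI–50% sterile water for oral streptococci and in 1× Mueller-Hinton broth for the other bacteria. First round 500 to 0.97 µg/ml; a second round of 64 to 0.5 µg/ml was run in some cases, reporting its mode. Inoculum ~1 × 10^5 CFU/ml, 37°C for 16–20 h. Read A600; MIC taken as complete inhibition or ≥90% turbidity reduction versus peptide-free control.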

Pseudomonas aeruginosa = experiment: Antimicrobial activity against Pseudomonas aeruginosa PAK after 16 to 20 hrs by broth microdilution assay; type: functional; in short: as §1
Streptococcus mutans [2] = experiment: Antimicrobial activity against Streptococcus mutans UA159 after 16 to 20 hrs by broth microdilution assay; type: functional; in short: as §1
Streptococcus mitis = experiment: Antimicrobial activity against Streptococcus mitis ATCC 903 after 16 to 20 hrs by broth microdilution assay; type: functional; in short: as §1
Streptococcus sanguinis = experiment: Antimicrobial activity against Streptococcus sanguinis NY101 after 16 to 20 hrs by broth microdilution assay; type: functional; in short: as §1
Staphylococcus aureus = experiment: Antimicrobial activity against methicillin-resistant Staphylococcus aureus after 16 to 20 hrs by broth microdilution assay; type: functional
In short: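 MRSA grown aerobically in BHI at 37°C. Broth microdilution: 2-fold peptide dilutions in 1× Mueller-Hinton broth, first round 500 to 0.97 µg/ml; if activity below 62.5 µg/ml, sometimes a second round at 64 to 0.5 µg/ml, reporting the mode. Inoculum ~1 × 10^5 CFU/ml, 37°C for 16-20 h. A600 read. MIC = lowest concentration giving complete inhibition or ≥90% turbidity reduction versus peptide-free control.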

Streptococcus mutans [3] = experiment: Antimicrobial activity against Streptococcus mutans UA159 assessed as inhibition of bacterial biofilm formation at 25 uM after 3 mins by fluorescence assay; type: functional
In short: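 S. mutans UA159 overnight culture was diluted 1:5,000 in TH with 1% sucrose and grown as biofilm for 24 h. Biofilms were exposed 3 min at room temperature to 25 µM fluorescein-labelled peptide in HEPES/NaHCO3/NaCl/MgCl2 buffer with 0.1% CTAB, pH 7.4, then washed twice. Green fluorescence images were taken and biofilm-associated green pixels quantified as binding intensity units.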

Enterococcus faecalis = experiment: Antimicrobial activity against Enterococcus faecalis after 16 to 20 hrs by broth microdilution assay; type: functional; in short: as §1
Escherichia coli = experiment: Antimicrobial activity against Escherichia coli W3110 after 16 to 20 hrs by broth microdilution assay; type: functional; in short: as §1
Streptococcus sobrinus = experiment: Antimicrobial activity against Streptococcus sobrinus ATCC 33478 after 16 to 20 hrs by broth microdilution assay; type: functional; in short: as §1

Molecule	MIC [1]	MIC (Pseudomonas aeruginosa)	MIC (Streptococcus mutans [2])	MIC (Streptococcus mitis)	MIC (Streptococcus sanguinis)	MIC (Staphylococcus aureus)	inhibition (Streptococcus mutans [3])	MIC (Enterococcus faecalis)	MIC (Escherichia coli)	MIC (Streptococcus sobrinus)
H-RWRRLLKKLHHLLH-NH2	16 µg/mL	8 µg/mL	8 µg/mL	32 µg/mL	16 µg/mL	16 µg/mL				
H-IKQLLHFFQRFGGGFIKHFIHRF-NH2	32 µg/mL	125 µg/mL	8 µg/mL	16 µg/mL	32 µg/mL	62.5 µg/mL				
H-FIKHFIHRFSGGRWRRLLKKLHHLLH-NH2	32 µg/mL	32 µg/mL	16 µg/mL	62.5 µg/mL	16 µg/mL	32 µg/mL				
H-FIKHFIHRFSGGRWRWRWF-NH2	32 µg/mL	62.5 µg/mL	8 µg/mL	32 µg/mL	32 µg/mL	32 µg/mL				
H-LQLLKQLLKLLKQFSATFIKHFIHRF-NH2	16 µg/mL	32 µg/mL	8 µg/mL	32 µg/mL	16 µg/mL	32 µg/mL				
H-FKKFWKWFRRFGGGFIKHFIHRF-NH2	125 µg/mL	125 µg/mL	8 µg/mL	62.5 µg/mL	32 µg/mL	32 µg/mL				
H-FHFHLHF-NH2		16 µg/mL	8 µg/mL		16 µg/mL	32 µg/mL	Active	16 µg/mL	8 µg/mL	
H-FIKHFIHRFSATLQLLKQLLKLLKQF-NH2	8 µg/mL	32 µg/mL	16 µg/mL	32 µg/mL	16 µg/mL	62.5 µg/mL				
H-FHFHLHFPSPSPFIKHFIHRF-NH2		125 µg/mL	32 µg/mL		125 µg/mL	> 500 µg/mL		250 µg/mL	62.5 µg/mL	125 µg/mL
H-FIKHFIHRFSATRWRRLLKKLHHLLH-NH2	32 µg/mL	32 µg/mL	16 µg/mL	32 µg/mL	32 µg/mL	16 µg/mL	Active			
H-RWRWRWFSGGFIKHFIHRF-NH2	32 µg/mL	62.5 µg/mL	8 µg/mL	32 µg/mL	32 µg/mL	32 µg/mL				
H-FHFHLHFASASAFIKHFIHRF-NH2		125 µg/mL	16 µg/mL		32 µg/mL	62.5 µg/mL		62.5 µg/mL	62.5 µg/mL	32 µg/mL
H-FIKHFIHRFSGGLQLLKQLLKLLKQF-NH2	8 µg/mL	32 µg/mL	16 µg/mL	62.5 µg/mL	32 µg/mL	32 µg/mL				
CC[C@H](C)[C@H](NC(=O)[C@H](Cc1ccccc1)NC(=O)CCCCCCCNC(=O)[C@H](Cc1ccccc1)NC(=O)[C@H](CCC(N)=O)NC(=O)[C@H](CCCCN)NC(=O)[C@H](CC(C)C)NC(=O)[C@H](CC(C)C)NC(=O)[C@H](CCCCN)NC(=O)[C@H](CC(C)C)NC(=O)[C@H](CC(C)C)NC(=O)[C@H](CCC(N)=O)NC(=O)[C@H](CCCCN)NC(=O)[C@H](CC(C)C)NC(=O)[C@H](CC(C)C)NC(=O)[C@H](CCC(N)=O)NC(=O)[C@@H](N)CC(C)C)C(=O)N[C@@H](CCCCN)C(=O)N[C@@H](Cc1cnc[nH]1)C(=O)N[C@@H](Cc1ccccc1)C(=O)N[C@H](C(=O)N[C@@H](Cc1cnc[nH]1)C(=O)N[C@@H](CCCNC(=N)N)C(=O)N[C@@H](Cc1ccccc1)C(N)=O)[C@@H](C)CC (H-LQLLKQLLKLLKQF[Aoc]FIKHFIHRF-NH2)	16 µg/mL (≈ 5.17 µM)	32 µg/mL (≈ 10.3 µM)	8 µg/mL (≈ 2.59 µM)	32 µg/mL (≈ 10.3 µM)	32 µg/mL (≈ 10.3 µM)	62.5 µg/mL (≈ 20.2 µM)				
CC[C@H](C)[C@H](NC(=O)[C@H](Cc1ccccc1)NC(=O)CCCCCCCNC(=O)[C@H](Cc1ccccc1)NC(=O)[C@H](Cc1c[nH]c2ccccc12)NC(=O)[C@H](CCCNC(=N)N)NC(=O)[C@H](Cc1c[nH]c2ccccc12)NC(=O)[C@H](CCCNC(=N)N)NC(=O)[C@H](Cc1c[nH]c2ccccc12)NC(=O)[C@@H](N)CCCNC(=N)N)C(=O)N[C@@H](CCCCN)C(=O)N[C@@H](Cc1cnc[nH]1)C(=O)N[C@@H](Cc1ccccc1)C(=O)N[C@H](C(=O)N[C@@H](Cc1cnc[nH]1)C(=O)N[C@@H](CCCNC(=N)N)C(=O)N[C@@H](Cc1ccccc1)C(N)=O)[C@@H](C)CC (H-RWRWRWF[Aoc]FIKHFIHRF-NH2)	62.5 µg/mL (≈ 24.4 µM)	125 µg/mL (≈ 48.8 µM)	32 µg/mL (≈ 12.5 µM)	32 µg/mL (≈ 12.5 µM)	32 µg/mL (≈ 12.5 µM)	62.5 µg/mL (≈ 24.4 µM)				
CC[C@H](C)[C@H](NC(=O)[C@H](Cc1ccccc1)NC(=O)CCCCCCCNC(=O)[C@H](Cc1cnc[nH]1)NC(=O)[C@H](CC(C)C)NC(=O)[C@H](CC(C)C)NC(=O)[C@H](Cc1cnc[nH]1)NC(=O)[C@H](Cc1cnc[nH]1)NC(=O)[C@H](CC(C)C)NC(=O)[C@H](CCCCN)NC(=O)[C@H](CCCCN)NC(=O)[C@H](CC(C)C)NC(=O)[C@H](CC(C)C)NC(=O)[C@H](CCCNC(=N)N)NC(=O)[C@H](CCCNC(=N)N)NC(=O)[C@H](Cc1c[nH]c2ccccc12)NC(=O)[C@@H](N)CCCNC(=N)N)C(=O)N[C@@H](CCCCN)C(=O)N[C@@H](Cc1cnc[nH]1)C(=O)N[C@@H](Cc1ccccc1)C(=O)N[C@H](C(=O)N[C@@H](Cc1cnc[nH]1)C(=O)N[C@@H](CCCNC(=N)N)C(=O)N[C@@H](Cc1ccccc1)C(N)=O)[C@@H](C)CC (H-RWRRLLKKLHHLLH[Aoc]FIKHFIHRF-NH2)	16 µg/mL (≈ 4.89 µM)	32 µg/mL (≈ 9.78 µM)	8 µg/mL (≈ 2.44 µM)	32 µg/mL (≈ 9.78 µM)	16 µg/mL (≈ 4.89 µM)	62.5 µg/mL (≈ 19.1 µM)				
H-LQLLKQLLKLLKQF-NH2	8 µg/mL	8 µg/mL	8 µg/mL	16 µg/mL	8 µg/mL	16 µg/mL				
H-RWRWRWFGGGFIKHFIHRF-NH2	32 µg/mL	62.5 µg/mL	8 µg/mL	32 µg/mL	32 µg/mL	32 µg/mL				
H-FIKHFIHRFGGGIKQLLHFFQRF-NH2	32 µg/mL	125 µg/mL	8 µg/mL	16 µg/mL	32 µg/mL	62.5 µg/mL				
H-RWRRLLKKLHHLLHSATFIKHFIHRF-NH2	16 µg/mL	32 µg/mL	8 µg/mL	16 µg/mL	16 µg/mL	32 µg/mL	Active			
H-RWRWRWFSATFIKHFIHRF-NH2	62.5 µg/mL	62.5 µg/mL	8 µg/mL	16 µg/mL	32 µg/mL	62.5 µg/mL				
CC[C@H](C)[C@H](NC(=O)[C@H](Cc1ccccc1)NC(=O)[C@H](Cc1cnc[nH]1)NC(=O)[C@H](CCCCN)NC(=O)[C@@H](NC(=O)[C@@H](N)Cc1ccccc1)[C@@H](C)CC)C(=O)N[C@@H](Cc1cnc[nH]1)C(=O)N[C@@H](CCCNC(=N)N)C(=O)N[C@@H](Cc1ccccc1)C(=O)NCCCCCCCC(=O)N[C@@H](CCCNC(=N)N)C(=O)N[C@@H](Cc1c[nH]c2ccccc12)C(=O)N[C@@H](CCCNC(=N)N)C(=O)N[C@@H](CCCNC(=N)N)C(=O)N[C@@H](CC(C)C)C(=O)N[C@@H](CC(C)C)C(=O)N[C@@H](CCCCN)C(=O)N[C@@H](CCCCN)C(=O)N[C@@H](CC(C)C)C(=O)N[C@@H](Cc1cnc[nH]1)C(=O)N[C@@H](Cc1cnc[nH]1)C(=O)N[C@@H](CC(C)C)C(=O)N[C@@H](CC(C)C)C(=O)N[C@@H](Cc1cnc[nH]1)C(N)=O (H-FIKHFIHRF[Aoc]RWRRLLKKLHHLLH-NH2)	32 µg/mL (≈ 9.78 µM)	62.5 µg/mL (≈ 19.1 µM)	16 µg/mL (≈ 4.89 µM)	32 µg/mL (≈ 9.78 µM)	32 µg/mL (≈ 9.78 µM)	62.5 µg/mL (≈ 19.1 µM)	Active			
H-LQLLKQLLKLLKQFSGGFIKHFIHRF-NH2	16 µg/mL	32 µg/mL	8 µg/mL	32 µg/mL	16 µg/mL	32 µg/mL				
H-RWRRLLKKLHHLLHSGGFIKHFIHRF-NH2	16 µg/mL	32 µg/mL	8 µg/mL	32 µg/mL	32 µg/mL	32 µg/mL				
CC[C@H](C)[C@H](NC(=O)[C@H](Cc1ccccc1)NC(=O)[C@H](Cc1cnc[nH]1)NC(=O)[C@H](CCCCN)NC(=O)[C@@H](NC(=O)[C@@H](N)Cc1ccccc1)[C@@H](C)CC)C(=O)N[C@@H](Cc1cnc[nH]1)C(=O)N[C@@H](CCCNC(=N)N)C(=O)N[C@@H](Cc1ccccc1)C(=O)NCCCCCCCC(=O)N[C@@H](CC(C)C)C(=O)N[C@@H](CCC(N)=O)C(=O)N[C@@H](CC(C)C)C(=O)N[C@@H](CC(C)C)C(=O)N[C@@H](CCCCN)C(=O)N[C@@H](CCC(N)=O)C(=O)N[C@@H](CC(C)C)C(=O)N[C@@H](CC(C)C)C(=O)N[C@@H](CCCCN)C(=O)N[C@@H](CC(C)C)C(=O)N[C@@H](CC(C)C)C(=O)N[C@@H](CCCCN)C(=O)N[C@@H](CCC(N)=O)C(=O)N[C@@H](Cc1ccccc1)C(N)=O (H-FIKHFIHRF[Aoc]LQLLKQLLKLLKQF-NH2)	32 µg/mL (≈ 10.3 µM)	62.5 µg/mL (≈ 20.2 µM)	16 µg/mL (≈ 5.17 µM)	62.5 µg/mL (≈ 20.2 µM)	32 µg/mL (≈ 10.3 µM)	62.5 µg/mL (≈ 20.2 µM)				
H-IKQLLHFFQRF-NH2	32 µg/mL	62.5 µg/mL	24 µg/mL	62.5 µg/mL	62.5 µg/mL	62.5 µg/mL				
